ChEMBL document CHEMBL1140708, “Synthesis and in vivo evaluation of halogenated N,N-dimethyl-2-(2'-amino-4'-hydroxymethylphenylthio)benzylamine derivatives as PET serotonin transporter ligands” (J Med Chem, 2008)
Each block holds one molecule with its values, some of them ahead of it.

Columns and labels:
[1] = target: Sodium-dependent dopamine transporter (Homo sapiens, UniProt Q01959); assay: Displacement of [125I]RTI-55 from human DAT expressed in MDCK cells; format: cell-based
Outline: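 MDCK cells stably expressing hDAT, grown to confluency in DMEM with 10% FBS and Geneticin, harvested in PBS/0.53 mM EDTA. Membranes (30–70 µg protein) were incubated 1 h at room temperature with 2.0 nM [125I]RTI-55 in 42 mM sodium phosphate/320 mM sucrose, pH 7.4. Competitor: 12 concentrations, 10^-13 to 10^-5 M, in triplicate. Filtered through PEI-soaked GF/B filters; Ki averaged over ≥2 assays.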

[2] = target: Sodium-dependent serotonin transporter (Homo sapiens, UniProt P31645); assay: Displacement of [3H]citalopram from human SERT expressed in HEK293 cells; format: cell-based
Outline: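 Membranes (30–70 µg protein) from HEK-293 cells stably expressing hSERT, grown in DMEM/10% FBS/Geneticin. Incubated 2 h at room temperature with [3H]citalopram in 53 mM Tris, 126 mM NaCl, 5.3 mM KCl, pH 7.9. Competitor: 12 concentrations, 10^-13 to 10^-5 M, in triplicate. Rapid filtration on GF/B with cold buffer washes; Ki averaged from ≥2 separate assays.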

[3] = target: Sodium-dependent noradrenaline transporter (Homo sapiens, UniProt P23975); assay: Displacement of [3H]nisoxetine from human NET t expressed in HEK293 cells; format: cell-based
Outline: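 Membranes (30–70 µg protein) from HEK-293 cells stably expressing hNET. Equilibrium with [3H]nisoxetine for 4 h at 4 °C in 53 mM Tris, 320 mM NaCl, 5.3 mM KCl, pH 7.4 at 4 °C. Competitor: 12 concentrations, 10^-13 to 10^-5 M, in triplicate. Ended by vacuum filtration through PEI-presoaked GF/B filters; Ki averaged from at least two assays, each in duplicate.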

Homo sapiens [4] = species: Homo sapiens; assay: Selectivity for human NET to human SERT
Outline: (§1)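 Ratio of Ki at hDAT or hNET to Ki at hSERT. Ki values come from competition binding on transfected cell membranes: [125I]RTI-55 (MDCK-hDAT), [3H]nisoxetine (HEK-hNET) or [3H]citalopram (HEK-hSERT); 12 competitor concentrations from 10^-13 to 10^-5 M.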

Homo sapiens [5] = species: Homo sapiens; assay: Selectivity for human DAT to human SERT; outline: as §1
Medulla [6] = assay: Drug uptake in cynomolgus monkey medulla in presence of citalopram after 85 mins; format: ADME, tissue-based, Macaca fascicularis, Medulla of organ; conditions: in vivo
Outline: (§2)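 Chase microPET scans in the same male cynomolgus monkey after i.v. 11C radiotracer (6.90–18.10 mCi). R,S-citalopram·HBr, 1.5 mg/kg, was given i.v. as a 30 s bolus at 45 min (ratios at 45 and 85 min) or 60 min (ratios at 55 and 115 min) post-tracer. Value is the region-to-cerebellum activity ratio before and after citalopram.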

Frontal cortex [7] = assay: Drug uptake in cynomolgus monkey frontal cortex in presence of citalopram after 85 mins; format: ADME, tissue-based, Macaca fascicularis; conditions: in vivo; outline: as §2
Putamen [8] = assay: Drug uptake in cynomolgus monkey putamen in presence of citalopram after 85 mins; format: ADME, tissue-based, Macaca fascicularis; conditions: in vivo; outline: as §2
Caudate [9] = assay: Drug uptake in cynomolgus monkey caudate after 45 mins; format: ADME, tissue-based, Macaca fascicularis, Caudate nucleus; conditions: in vivo, 0.75 h; outline: as §2
Pons [10] = assay: Drug uptake in cynomolgus monkey pons after 45 mins; format: ADME, tissue-based, Macaca fascicularis; conditions: in vivo, 0.75 h; outline: as §2
Thalamus [11] = assay: Drug uptake in cynomolgus monkey thalamus after 85 mins; format: ADME, tissue-based, Macaca fascicularis; conditions: in vivo
Outline: (§3)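 Baseline microPET (Concorde P4) scans in one anesthetized adult male cynomolgus monkey (7.50–8.35 kg) after i.v. radiotracer. Attenuation correction used a 68Ge transmission scan; OSEM reconstruction, 3 mm resolution. Value is the region-of-interest to cerebellum activity ratio at 85 min post-injection.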

Occipital cortex [12] = assay: Drug uptake in cynomolgus monkey occipital cortex after 45 mins; format: ADME, tissue-based, Macaca fascicularis; conditions: in vivo, 0.75 h; outline: as §2
Frontal cortex [13] = assay: Drug uptake in cynomolgus monkey frontal cortex after 45 mins; format: ADME, tissue-based, Macaca fascicularis; conditions: in vivo, 0.75 h; outline: as §2
Midbrain [14] = assay: Drug uptake in cynomolgus monkey midbrain in presence of citalopram after 85 mins; format: ADME, tissue-based, Macaca fascicularis; conditions: in vivo; outline: as §2
Thalamus [15] = assay: Drug uptake in cynomolgus monkey thalamus after 45 mins; format: ADME, tissue-based, Macaca fascicularis; conditions: in vivo, 0.75 h; outline: as §2
Putamen [16] = assay: Drug uptake in cynomolgus monkey putamen after 45 mins; format: ADME, tissue-based, Macaca fascicularis; conditions: in vivo, 0.75 h; outline: as §2
Pons [17] = assay: Drug uptake in cynomolgus monkey pons after 85 mins; format: ADME, tissue-based, Macaca fascicularis; conditions: in vivo; outline: as §3
Pons [18] = assay: Drug uptake in cynomolgus monkey pons in presence of citalopram after 85 mins; format: ADME, tissue-based, Macaca fascicularis; conditions: in vivo; outline: as §2
Caudate [19] = assay: Drug uptake in cynomolgus monkey caudate in presence of citalopram after 85 mins; format: ADME, tissue-based, Macaca fascicularis, Caudate nucleus; conditions: in vivo; outline: as §2
Medulla [20] = assay: Drug uptake in cynomolgus monkey medulla after 45 mins; format: ADME, tissue-based, Macaca fascicularis, Medulla of organ; conditions: in vivo, 0.75 h; outline: as §2
[21] = Partition coefficient, log P at pH 7.4; format: physicochemical; conditions: octanol/water
Outline: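 Each 11C-labelled radiotracer was partitioned between 1-octanol and 0.02 M phosphate buffer at pH 7.4.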

Medulla [22] = assay: Drug uptake in cynomolgus monkey medulla after 85 mins; format: ADME, tissue-based, Macaca fascicularis, Medulla of organ; conditions: in vivo; outline: as §3
Midbrain [23] = assay: Drug uptake in cynomolgus monkey midbrain after 85 mins; format: ADME, tissue-based, Macaca fascicularis; conditions: in vivo; outline: as §3
Occipital cortex [24] = assay: Drug uptake in cynomolgus monkey occipital cortex in presence of citalopram after 85 mins; format: ADME, tissue-based, Macaca fascicularis; conditions: in vivo; outline: as §2
Midbrain [25] = assay: Drug uptake in cynomolgus monkey midbrain after 45 mins; format: ADME, tissue-based, Macaca fascicularis; conditions: in vivo, 0.75 h; outline: as §2
Thalamus [26] = assay: Drug uptake in cynomolgus monkey thalamus in presence of citalopram after 85 mins; format: ADME, tissue-based, Macaca fascicularis; conditions: in vivo; outline: as §2
Frontal cortex [27] = assay: Drug uptake in cynomolgus monkey frontal cortex after 85 mins; format: ADME, tissue-based, Macaca fascicularis; conditions: in vivo; outline: as §3
Pons [28] = assay: Drug uptake in cynomolgus monkey pons after 55 mins; format: ADME, tissue-based, Macaca fascicularis; conditions: in vivo; outline: as §2
Occipital cortex [29] = assay: Drug uptake in cynomolgus monkey occipital cortex in presence of citalopram after 115 mins; format: ADME, tissue-based, Macaca fascicularis; conditions: in vivo; outline: as §2
Medulla [30] = assay: Drug uptake in cynomolgus monkey medulla after 55 mins; format: ADME, tissue-based, Macaca fascicularis, Medulla of organ; conditions: in vivo; outline: as §2
Putamen [31] = assay: Drug uptake in cynomolgus monkey putamen after 55 mins; format: ADME, tissue-based, Macaca fascicularis; conditions: in vivo; outline: as §2
Caudate [32] = assay: Drug uptake in cynomolgus monkey caudate in presence of citalopram after 115 mins; format: ADME, tissue-based, Macaca fascicularis, Caudate nucleus; conditions: in vivo; outline: as §2
Putamen [33] = assay: Drug uptake in cynomolgus monkey putamen in presence of citalopram after 115 mins; format: ADME, tissue-based, Macaca fascicularis; conditions: in vivo; outline: as §2
Caudate [34] = assay: Drug uptake in cynomolgus monkey caudate after 55 mins; format: ADME, tissue-based, Macaca fascicularis, Caudate nucleus; conditions: in vivo; outline: as §2
Midbrain [35] = assay: Drug uptake in cynomolgus monkey midbrain after 55 mins; format: ADME, tissue-based, Macaca fascicularis; conditions: in vivo; outline: as §2
Occipital cortex [36] = assay: Drug uptake in cynomolgus monkey occipital cortex after 55 mins; format: ADME, tissue-based, Macaca fascicularis; conditions: in vivo; outline: as §2
Midbrain [37] = assay: Drug uptake in cynomolgus monkey midbrain in presence of citalopram after 115 mins; format: ADME, tissue-based, Macaca fascicularis; conditions: in vivo; outline: as §2
Pons [38] = assay: Drug uptake in cynomolgus monkey pons in presence of citalopram after 115 mins; format: ADME, tissue-based, Macaca fascicularis; conditions: in vivo; outline: as §2
Caudate [39] = assay: Drug uptake in cynomolgus monkey caudate after 85 mins; format: ADME, tissue-based, Macaca fascicularis, Caudate nucleus; conditions: in vivo; outline: as §3
Occipital cortex [40] = assay: Drug uptake in cynomolgus monkey occipital cortex after 85 mins; format: ADME, tissue-based, Macaca fascicularis; conditions: in vivo; outline: as §3
Thalamus [41] = assay: Drug uptake in cynomolgus monkey thalamus after 55 mins; format: ADME, tissue-based, Macaca fascicularis; conditions: in vivo; outline: as §2
Frontal cortex [42] = assay: Drug uptake in cynomolgus monkey frontal cortex in presence of citalopram after 115 mins; format: ADME, tissue-based, Macaca fascicularis; conditions: in vivo; outline: as §2
Medulla [43] = assay: Drug uptake in cynomolgus monkey medulla in presence of citalopram after 115 mins; format: ADME, tissue-based, Macaca fascicularis, Medulla of organ; conditions: in vivo; outline: as §2
Putamen [44] = assay: Drug uptake in cynomolgus monkey putamen after 85 mins; format: ADME, tissue-based, Macaca fascicularis; conditions: in vivo; outline: as §3
Frontal cortex [45] = assay: Drug uptake in cynomolgus monkey frontal cortex after 55 mins; format: ADME, tissue-based, Macaca fascicularis; conditions: in vivo; outline: as §2
Thalamus [46] = assay: Drug uptake in cynomolgus monkey thalamus in presence of citalopram after 115 mins; format: ADME, tissue-based, Macaca fascicularis; conditions: in vivo; outline: as §2

Sequence of Sodium-dependent dopamine transporter (Q01959 whole entry): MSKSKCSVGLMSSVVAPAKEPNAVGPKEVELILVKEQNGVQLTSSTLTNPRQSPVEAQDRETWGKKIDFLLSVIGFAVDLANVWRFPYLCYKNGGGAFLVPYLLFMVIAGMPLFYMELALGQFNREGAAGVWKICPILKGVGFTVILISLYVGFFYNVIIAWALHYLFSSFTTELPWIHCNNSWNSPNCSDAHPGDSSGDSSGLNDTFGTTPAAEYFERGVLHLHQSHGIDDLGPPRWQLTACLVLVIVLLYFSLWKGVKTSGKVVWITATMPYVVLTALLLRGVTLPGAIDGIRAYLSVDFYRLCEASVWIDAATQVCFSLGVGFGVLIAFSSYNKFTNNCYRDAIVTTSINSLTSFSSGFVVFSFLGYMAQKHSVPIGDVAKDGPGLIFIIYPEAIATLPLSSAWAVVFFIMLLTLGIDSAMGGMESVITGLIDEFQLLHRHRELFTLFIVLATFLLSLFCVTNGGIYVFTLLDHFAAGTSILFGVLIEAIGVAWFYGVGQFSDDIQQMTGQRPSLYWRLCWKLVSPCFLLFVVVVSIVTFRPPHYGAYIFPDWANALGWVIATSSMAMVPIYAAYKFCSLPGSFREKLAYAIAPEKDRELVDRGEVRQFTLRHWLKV
Sequence of Sodium-dependent noradrenaline transporter (P23975 whole entry): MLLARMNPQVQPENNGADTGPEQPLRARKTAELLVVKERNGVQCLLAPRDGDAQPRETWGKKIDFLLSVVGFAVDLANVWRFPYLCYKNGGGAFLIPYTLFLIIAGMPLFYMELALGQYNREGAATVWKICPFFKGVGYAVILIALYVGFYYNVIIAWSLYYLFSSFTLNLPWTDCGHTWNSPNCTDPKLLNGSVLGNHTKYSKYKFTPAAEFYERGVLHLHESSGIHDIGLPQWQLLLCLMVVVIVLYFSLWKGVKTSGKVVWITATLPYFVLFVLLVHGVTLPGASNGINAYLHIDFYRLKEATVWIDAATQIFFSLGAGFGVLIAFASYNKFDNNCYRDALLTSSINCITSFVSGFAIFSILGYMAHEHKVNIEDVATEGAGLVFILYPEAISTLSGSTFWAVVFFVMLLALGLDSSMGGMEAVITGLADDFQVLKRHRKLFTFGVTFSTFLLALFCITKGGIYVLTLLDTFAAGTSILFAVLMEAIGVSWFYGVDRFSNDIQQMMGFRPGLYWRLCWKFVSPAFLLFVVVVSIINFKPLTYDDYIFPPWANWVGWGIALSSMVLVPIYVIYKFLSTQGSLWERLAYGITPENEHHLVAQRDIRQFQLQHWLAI
Sequence of Sodium-dependent serotonin transporter (P31645 whole entry): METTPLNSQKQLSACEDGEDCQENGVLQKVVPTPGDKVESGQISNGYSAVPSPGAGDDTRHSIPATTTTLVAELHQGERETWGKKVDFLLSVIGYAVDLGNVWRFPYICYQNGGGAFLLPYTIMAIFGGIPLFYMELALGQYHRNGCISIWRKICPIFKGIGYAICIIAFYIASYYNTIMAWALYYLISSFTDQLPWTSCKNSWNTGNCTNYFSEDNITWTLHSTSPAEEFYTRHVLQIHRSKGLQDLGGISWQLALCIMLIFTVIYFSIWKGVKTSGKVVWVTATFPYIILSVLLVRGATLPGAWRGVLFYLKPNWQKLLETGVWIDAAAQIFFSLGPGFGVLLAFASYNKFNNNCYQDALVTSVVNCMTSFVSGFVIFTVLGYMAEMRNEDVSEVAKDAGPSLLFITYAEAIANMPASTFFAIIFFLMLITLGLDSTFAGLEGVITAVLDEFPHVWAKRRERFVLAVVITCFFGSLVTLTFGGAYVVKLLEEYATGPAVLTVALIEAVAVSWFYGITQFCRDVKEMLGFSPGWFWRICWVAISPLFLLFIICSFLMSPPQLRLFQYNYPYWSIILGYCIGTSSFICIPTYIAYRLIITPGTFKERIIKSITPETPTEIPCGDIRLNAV

Ki [1]: 221 nM
Ki [2]: 0.29 nM
Ki [3]: 725 nM
Ratio Ki (Homo sapiens [4]): > 2000
Ratio Ki (Homo sapiens [5]): 762
SMILES: CN(C)Cc1cc(Br)ccc1Sc1ccc(CO)cc1N

Ratio (Medulla [6]): 1.1
Ratio (Frontal cortex [7]): 1
Ratio (Putamen [8]): 1.2
Ratio (Caudate [9]): 1.6
Ratio (Pons [10]): 2
Ratio (Thalamus [11]): 2.3
Ratio (Occipital cortex [12]): 1.3
Ratio (Frontal cortex [13]): 1.06
Ratio (Midbrain [14]): 1.2
Ratio (Thalamus [15]): 1.9
Ratio (Putamen [16]): 1.8
Ratio (Pons [17]): 2.8
Ratio (Pons [18]): 1.4
Ratio (Caudate [19]): 1.06
Ratio (Medulla [20]): 2
logD [21]: 2.06
Ratio (Medulla [22]): 2.1
Ratio (Midbrain [23]): 3.4
Ratio (Occipital cortex [24]): 1.04
Ratio (Midbrain [25]): 2.3
Ratio (Thalamus [26]): 1.3
Ratio (Frontal cortex [27]): 1.04
SMILES: CN([11CH3])Cc1cc(F)ccc1Sc1ccc(CO)cc1N

Ratio (Pons [28]): 2
Ratio (Occipital cortex [29]): 1.1
Ratio (Medulla [30]): 2.3
Ratio (Thalamus [11]): 2.3
Ratio (Putamen [31]): 1.6
Ratio (Caudate [32]): 1
Ratio (Putamen [33]): 1.2
Ratio (Caudate [34]): 1.4
Ratio (Midbrain [35]): 2.4
Ratio (Pons [17]): 2.8
Ratio (Occipital cortex [36]): 1.35
Ratio (Midbrain [37]): 1.2
Ratio (Pons [38]): 1.23
logD [21]: 2.63
Ratio (Caudate [39]): 1.7
Ratio (Occipital cortex [40]): 1.34
Ratio (Thalamus [41]): 1.8
Ratio (Medulla [22]): 2.6
Ratio (Frontal cortex [42]): 1
Ratio (Midbrain [23]): 3.24
Ratio (Medulla [43]): 1.1
Ratio (Putamen [44]): 2.4
Ratio (Frontal cortex [45]): 1
Ratio (Frontal cortex [27]): 1.06
Ratio (Thalamus [46]): 1.4
SMILES: CN([11CH3])Cc1cc(Br)ccc1Sc1ccc(CO)cc1N
